Assay results from ChEMBL document CHEMBL1136726, “Synthesis and characterization of iodine-123 labeled 2beta-carbomethoxy-3beta-(4'-((Z)-2-iodoethenyl)phenyl)nortropane. A ligand for in vivo imaging of serotonin transporters by single-photon-emission tomography” (J Med Chem, 2003).
“And” between values parts separate entries of the source, which are not always exact repeats. Equal values may be shown once.

Tests used:
Rattus norvegicus [1] = assay: Distribution of radioactivity in rat brain region frontal cortex 60 min after intravenous administration of iodine labeled compound in presence of RTI-113 blocker in study 1; format: ADME, organism-based; details: in vivo, 1 h
Procedure, shortened: (§1)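 Male Sprague–Dawley rats (250–300 g), ketamine-anesthetized. Blocker (2 mg/kg) or none was given iv 15 min before tail-vein radioligand (10 µCi in 0.2 mL 10% EtOH/saline). Rats were killed at 60 min with im pentobarbital. Brain regions were dissected, weighed and gamma-counted. % dose/g was taken from decay-corrected, background-subtracted counts versus the injected dose.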

Rattus norvegicus [2] = assay: Distribution of radioactivity in rat brain striatum 30 min after intravenous administration of iodine labeled compound; format: ADME, organism-based; details: in vivo, 0.5 h
Procedure, shortened: (§2)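 Male Sprague–Dawley rats (225–300 g) under ketamine anaesthesia were given [123I]ZIENT (10 μCi) in 0.2 mL 10% EtOH/0.9% NaCl into the tail vein, with a saline flush. Hypothalamus, prefrontal cortex, striatum, pons and cerebellum were dissected and gamma-counted. % injected dose/g came from decay-corrected counts against the diluted injected dose, and region/cerebellum ratios were taken from these. Mean ± SE, n=4–5.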

Rattus norvegicus [3] = assay: Distribution of radioactivity in rat brain striatum 5 min after intravenous administration of iodine labeled compound; format: ADME, organism-based; details: in vivo; procedure, shortened: as §2
Rattus norvegicus [4] = assay: Distribution of radioactivity in rat heart 30 min after intravenous administration of iodine labeled compound; format: ADME, organism-based; details: in vivo, 0.5 h
Procedure, shortened: (§3)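 Tail-vein injection of [123I]ZIENT (10 μCi in 0.2 mL 10% EtOH/0.9% NaCl, then 0.4 mL saline flush) into ketamine-anaesthetised male Sprague–Dawley rats (225–300 g). Animals were killed by cardiac excision at set times. Organs were excised, rinsed, blotted, weighed and gamma-counted. % dose/g was calculated against diluted aliquots of injectate. Mean ± SE, n=4–5.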

Rattus norvegicus [5] = assay: Distribution of radioactivity in rat kidney 120 min after intravenous administration of iodine labeled compound; format: ADME, organism-based; details: in vivo, 2 h; procedure, shortened: as §3
Rattus norvegicus [6] = assay: Distribution of radioactivity in rat blood 120 min after intravenous administration of iodine labeled compound; format: ADME, organism-based; details: in vivo, 2 h
Procedure, shortened: (§4)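 Male Sprague–Dawley rats (225–300 g) under ketamine received 10 µCi radioligand in 0.2 mL 10% EtOH/0.9% NaCl via tail vein, then a saline flush. Killed by cardiac excision at set times. Organs were excised, weighed and gamma-counted. % dose/g was taken against diluted injectate. Mean ± SE and range, n=4 (5 min) or 5 (30–120 min).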

Rattus norvegicus [7] = assay: Distribution of radioactivity in rat blood 5 min after intravenous administration of iodine labeled compound; format: ADME, organism-based; details: in vivo; procedure, shortened: as §4
Rattus norvegicus [8] = assay: Distribution of radioactivity in rat blood 60 min after intravenous administration of iodine labeled compound; format: ADME, organism-based; details: in vivo, 1 h; procedure, shortened: as §4
Rattus norvegicus [9] = assay: Distribution of radioactivity in rat brain 120 min after intravenous administration of iodine labeled compound; format: ADME, organism-based; details: in vivo, 2 h
Rattus norvegicus [10] = assay: Distribution of radioactivity in rat brain 30 min after intravenous administration of iodine labeled compound; format: ADME, organism-based; details: in vivo, 0.5 h
Rattus norvegicus [11] = assay: Distribution of radioactivity in rat brain region prefrontal cortex 60 min after intravenous administration of iodine labeled compound in absence of blocker in study 2; format: ADME, organism-based; details: in vivo, 1 h; procedure, shortened: as §1
Rattus norvegicus [12] = assay: Distribution of radioactivity in rat brain region prefrontal cortex 60 min after intravenous administration of iodine labeled compound in presence of RTI-113 blocker in study 1; format: ADME, organism-based; details: in vivo, 1 h; procedure, shortened: as §1
Rattus norvegicus [13] = assay: Distribution of radioactivity in rat brain region striatum 60 min after intravenous administration of iodine labeled compound in absence of blocker in study 2; format: ADME, organism-based; details: in vivo, 1 h
Procedure, shortened: (§5)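 Male Sprague–Dawley rats (250–300 g), ketamine-anaesthetised, received [123I]ZIENT (10 μCi) in 0.2 mL 10% ethanol/0.9% NaCl via the tail vein. […] Rats were killed at 60 min with pentobarbital, brain regions dissected and gamma-counted. Values are % dose/g from decay-corrected, background-subtracted counts against the diluted injected dose.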

Rattus norvegicus [14] = assay: Distribution of radioactivity in rat brain region striatum 60 min after intravenous administration of iodine labeled compound in presence of fluvoxamine blocker in study 1; format: ADME, organism-based; details: in vivo, 1 h; procedure, shortened: as §5
Rattus norvegicus [15] = assay: Ratio of distribution of radioactivity in rat brain region prefrontal cortex and cerebellum 60 min after intravenous administration of iodine labeled compound in presence of fluvoxamine blocker in study 1; format: ADME, organism-based; details: in vivo, 1 h
Rattus norvegicus [16] = assay: Ratio of distribution of radioactivity in rat brain region striatum and cerebellum 60 min after intravenous administration of iodine labeled compound in absence of blocker in study 2; format: ADME, organism-based; details: in vivo, 1 h
Rattus norvegicus [17] = assay: Ratio of distribution of radioactivity in rat brain region striatum and cerebellum 60 min after intravenous administration of iodine labeled compound in presence of RTI-113 blocker in study 1; format: ADME, organism-based; details: in vivo, 1 h
Rattus norvegicus [18] = assay: Ratio of distribution of radioactivity in rat brain region hypothalamus and cerebellum 60 min after intravenous administration of iodine labeled compound in presence of reboxetine blocker in study 2; format: ADME, organism-based; details: in vivo, 1 h
Rattus norvegicus [19] = assay: Distribution of radioactivity in rat brain cerebellum 5 min after intravenous administration of iodine labeled compound; format: ADME, organism-based; details: in vivo
Procedure, shortened: (§6)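 Male Sprague–Dawley rats (225–300 g) under ketamine received 10 µCi radioligand iv (tail vein) in 10% EtOH/saline. Hypothalamus, prefrontal cortex, striatum, pons and cerebellum were dissected, weighed and gamma-counted. % injected dose/g was taken from decay-corrected counts versus diluted dose. Mean ± SE and range, n=5 (5, 30 min) or 4 (60, 120 min).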

Rattus norvegicus [20] = assay: Distribution of radioactivity in rat brain cerebellum 60 min after intravenous administration of iodine labeled compound; format: ADME, organism-based; details: in vivo, 1 h; procedure, shortened: as §6
Rattus norvegicus [21] = assay: Distribution of radioactivity in rat brain prefrontal cortex 120 min after intravenous administration of iodine labeled compound; format: ADME, organism-based; details: in vivo, 2 h; procedure, shortened: as §6
Rattus norvegicus [22] = assay: Distribution of radioactivity in rat brain prefrontal cortex 60 min after intravenous administration of iodine labeled compound; format: ADME, organism-based; details: in vivo, 1 h; procedure, shortened: as §6
Rattus norvegicus [23] = assay: Distribution of radioactivity in rat brain region cerebellum 60 min after intravenous administration of iodine labeled compound in absence of blocker in study 1; format: ADME, organism-based; details: in vivo, 1 h; procedure, shortened: as §1
Rattus norvegicus [24] = assay: Ratio of distribution of radioactivity in rat brain region pons and cerebellum 60 min after intravenous administration of iodine labeled compound in presence of reboxetine blocker in study 2; format: ADME, organism-based; details: in vivo, 1 h
Rattus norvegicus [25] = assay: Distribution of radioactivity in rat brain region frontal cortex 60 min after intravenous administration of iodine labeled compound in presence of fluvoxamine blocker in study 1; format: ADME, organism-based; details: in vivo, 1 h; procedure, shortened: as §1
Rattus norvegicus [26] = assay: Distribution of radioactivity in rat brain region frontal cortex 60 min after intravenous administration of iodine labeled compound in presence of reboxetine blocker in study 2; format: ADME, organism-based; details: in vivo, 1 h; procedure, shortened: as §1
Rattus norvegicus [27] = assay: Distribution of radioactivity in rat brain region hypothalamus 60 min after intravenous administration of iodine labeled compound in presence of RTI-113 blocker in study 1; format: ADME, organism-based; details: in vivo, 1 h; procedure, shortened: as §1
Rattus norvegicus [28] = assay: Distribution of radioactivity in rat lung 5 min after intravenous administration of iodine labeled compound; format: ADME, organism-based; details: in vivo; procedure, shortened: as §3
Rattus norvegicus [29] = assay: Distribution of radioactivity in rat lung 60 min after intravenous administration of iodine labeled compound; format: ADME, organism-based; details: in vivo, 1 h; procedure, shortened: as §3
Rattus norvegicus [30] = assay: Distribution of radioactivity in rat muscle tissue 30 min after intravenous administration of iodine labeled compound; format: ADME, organism-based; details: in vivo, 0.5 h; procedure, shortened: as §3
Rattus norvegicus [31] = assay: Distribution of radioactivity in rat testis 120 min after intravenous administration of iodine labeled compound; format: ADME, organism-based; details: in vivo, 2 h; procedure, shortened: as §3
Rattus norvegicus [32] = assay: Distribution of radioactivity in rat thyroid 120 min after intravenous administration of iodine labeled compound; format: ADME, organism-based, Thyroid gland; details: in vivo, 2 h; procedure, shortened: as §3
[33] = molecular target: Sodium-dependent noradrenaline transporter (Homo sapiens, UniProt P23975); assay: In vitro competitive binding versus [3H]- […] in murine kidney cells transfected with cDNA for human norepinephrine transporter (NET); format: cell-based
Sequence of Sodium-dependent noradrenaline transporter (P23975 whole entry): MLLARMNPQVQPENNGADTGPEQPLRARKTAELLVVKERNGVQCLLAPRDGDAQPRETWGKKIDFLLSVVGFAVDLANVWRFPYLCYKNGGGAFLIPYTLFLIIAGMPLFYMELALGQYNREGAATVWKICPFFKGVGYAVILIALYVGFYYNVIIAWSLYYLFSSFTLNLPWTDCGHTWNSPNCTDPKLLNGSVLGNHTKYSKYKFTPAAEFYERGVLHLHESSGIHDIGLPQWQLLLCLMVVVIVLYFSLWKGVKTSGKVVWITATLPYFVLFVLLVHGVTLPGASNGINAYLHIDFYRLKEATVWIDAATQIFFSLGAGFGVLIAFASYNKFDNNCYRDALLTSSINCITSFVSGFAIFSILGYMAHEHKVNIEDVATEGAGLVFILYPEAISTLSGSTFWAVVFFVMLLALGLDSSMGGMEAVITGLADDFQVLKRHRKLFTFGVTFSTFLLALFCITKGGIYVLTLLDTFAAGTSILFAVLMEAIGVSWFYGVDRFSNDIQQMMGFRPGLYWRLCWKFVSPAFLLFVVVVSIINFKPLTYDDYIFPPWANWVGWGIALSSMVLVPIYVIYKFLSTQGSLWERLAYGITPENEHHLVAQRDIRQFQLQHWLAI

Rattus norvegicus [34] = assay: Ratio of distribution of radioactivity in rat brain region striatum and cerebellum 60 min after intravenous administration of iodine labeled compound in presence of reboxetine blocker in study 2; format: ADME, organism-based; details: in vivo, 1 h

COC(=O)[C@@H]1C2CCC(C[C@@H]1c1ccc(/C=C\I)cc1)N2 (some centres undefined)
Distribution (dose/g) (Rattus norvegicus [1]): 0.66% | Distribution (dose/g) (Rattus norvegicus [2]): 0.72% | Distribution (dose/g) (Rattus norvegicus [3]): 0.64% | Distribution (dose/g) (Rattus norvegicus [4]): 0.36% | Distribution (dose/g) (Rattus norvegicus [5]): 0.31% | Distribution (dose/g) (Rattus norvegicus [6]): 0.31% | Distribution (dose/g) (Rattus norvegicus [7]): 0.44% | Distribution (dose/g) (Rattus norvegicus [8]): 0.37% | Distribution (dose/g) (Rattus norvegicus [9]): 0.39% | Distribution (dose/g) (Rattus norvegicus [10]): 0.74% | Distribution (dose/g) (Rattus norvegicus [11]): 0.74% | Distribution (dose/g) (Rattus norvegicus [12]): 0.78% | Distribution (dose/g) (Rattus norvegicus [13]): 0.63% | Distribution (dose/g) (Rattus norvegicus [14]): 0.3% | Distribution (dose/g) (Rattus norvegicus [15]): 1.65% | Distribution (dose/g) (Rattus norvegicus [16]): 3.32% | Distribution (dose/g) (Rattus norvegicus [17]): 2.56% | Distribution (dose/g) (Rattus norvegicus [18]): 2.83% | Distribution (dose/g) (Rattus norvegicus [19]): 0.53% | Distribution (dose/g) (Rattus norvegicus [20]): 0.25% | Distribution (dose/g) (Rattus norvegicus [21]): 0.49% | Distribution (dose/g) (Rattus norvegicus [22]): 0.82% | Distribution (dose/g) (Rattus norvegicus [23]): 0.24% and 0.19% | Distribution (dose/g) (Rattus norvegicus [24]): 2.35% | Distribution (dose/g) (Rattus norvegicus [25]): 0.27% | Distribution (dose/g) (Rattus norvegicus [26]): 0.63% | Distribution (dose/g) (Rattus norvegicus [27]): 0.8% | Distribution (dose/g) (Rattus norvegicus [28]): 4.96% | Distribution (dose/g) (Rattus norvegicus [29]): 1.41% | Distribution (dose/g) (Rattus norvegicus [30]): 0.23% | Distribution (dose/g) (Rattus norvegicus [31]): 0.31% | Distribution (dose/g) (Rattus norvegicus [32]): 1.87% | Ki [33]: 24 nM | Distribution (dose/g) (Rattus norvegicus [34]): 3.04%
